Test results taken from ChEMBL document CHEMBL4325889, “Natural products hybrids: 3,5,4'-Trimethoxystilbene-5,6,7-trimethoxyflavone chimeric analogs as potential cytotoxic agents against diverse human cancer cells” (Eur J Med Chem, 2019).
Active and inactive are the calls of the source. No cut-off for these calls is given here.

How the values were obtained:
HeLa [1] = assay: Induction of apoptosis in human HeLa cells assessed as live cells at 5 uM by Annexin V-FITC/propidium iodide staining based flow cytometry (reference value: 85.2%); type: functional
Procedure, shortened: (§1)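 HeLa human cervical cancer cells treated with increasing concentrations or for increasing incubation times. Cells stained with annexin V-FITC and propidium iodide and analysed by FACS. Gating: early apoptotic = annexin+/PI−, late apoptotic = annexin+/PI+.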

HeLa [2] = assay: Induction of apoptosis in human HeLa cells assessed as necrotic cells after 12 hrs by Annexin V-FITC/propidium iodide staining based flow cytometry (reference value: 0.9%); type: functional; procedure, shortened: as §1
SF-539 = assay: Growth inhibition of human SF539 cells at 10 uM after 48 hrs by SRB assay relative to control; type: functional; settings: SF-539, 48 h, read-out: GI
Procedure, shortened: (§2)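 Screened at the National Cancer Institute by the standard NCI protocol using the sulforhodamine B assay, which measures cellular protein. Single dose of 10 µM. Result is percent growth inhibition; values above 100% mean cell number fell below the initial population. Values are the average of duplicates.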

HeLa [3] = assay: Induction of apoptosis in human HeLa cells assessed as live cells at 2.5 uM by Annexin V-FITC/propidium iodide staining based flow cytometry (reference value: 85.2%); type: functional; procedure, shortened: as §1
NCI-H322M = assay: Growth inhibition of human NCI-H322M cells at 10 uM after 48 hrs by SRB assay relative to control; type: functional; settings: read-out: GI; procedure, shortened: as §2
HeLa [4] = assay: Induction of apoptosis in human HeLa cells assessed as live cells after 48 hrs by Annexin V-FITC/propidium iodide staining based flow cytometry (reference value: 92.9%); type: functional; procedure, shortened: as §1
LOX IMVI = assay: Growth inhibition of human LOXIMVI cells at 10 uM after 48 hrs by SRB assay relative to control; type: functional; settings: read-out: GI; procedure, shortened: as §2
[5] = Cytotoxicity against human IOSE-80PC cells after 48 hrs by MTT assay; type: cell-based
Procedure, shortened: (§3)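 Normal human lung epithelial L132 and ovarian epithelial IOSE-80PC cells were tested by MTT viability assay, and IC50 was determined.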

NCI/ADR-RES = assay: Growth inhibition of human NCI/ADR-RES cells at 10 uM after 48 hrs by SRB assay relative to control; type: functional; settings: read-out: GI; procedure, shortened: as §2
HeLa [6] = assay: Induction of apoptosis in human HeLa cells assessed as necrotic cells after 24 hrs by Annexin V-FITC/propidium iodide staining based flow cytometry (reference value: 0.9%); type: functional; procedure, shortened: as §1
HeLa [7] = assay: Induction of apoptosis in human HeLa cells assessed as live cells after 24 hrs by Annexin V-FITC/propidium iodide staining based flow cytometry (reference value: 92.9%); type: functional; procedure, shortened: as §1
U-251 = assay: Growth inhibition of human U251 cells at 10 uM after 48 hrs by SRB assay relative to control; type: functional; settings: U-251, 48 h, read-out: GI
Procedure, shortened: (§4)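 NCI screen against its human cancer cell line panel by the standard NCI protocol, SRB protein stain. Single dose of 10 μM. Percent growth inhibition versus control; values above 100% mean the cell population fell below the starting number. Each value is the mean of duplicates.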

CAKI-1 = assay: Growth inhibition of human Caki1 cells at 10 uM after 48 hrs by SRB assay relative to control; type: functional; settings: CAKI-1, 48 h, read-out: GI; procedure, shortened: as §2
HeLa [8] = assay: Induction of apoptosis in human HeLa cells assessed as early apoptotic cells at 2.5 uM by Annexin V-FITC/propidium iodide staining based flow cytometry (reference value: 5.7%); type: functional; procedure, shortened: as §1
HCT-116 = assay: Growth inhibition of human HCT116 cells at 10 uM after 48 hrs by SRB assay relative to control; type: functional; settings: HCT-116, 48 h, read-out: GI; procedure, shortened: as §2
L132 = assay: Cytotoxicity against human L-132 cells after 48 hrs by MTT assay; type: cell-based; settings: L132, 48 h; procedure, shortened: as §3
SK-MEL-2 = assay: Growth inhibition of human SK-MEL-2 cells at 10 uM after 48 hrs by SRB assay relative to control; type: functional; settings: SK-MEL-2, 48 h, read-out: GI; procedure, shortened: as §2
UO-31 = assay: Growth inhibition of human UO31 cells at 10 uM after 48 hrs by SRB assay relative to control; type: functional; settings: UO-31, 48 h, read-out: GI; procedure, shortened: as §4
HeLa [9] = assay: Induction of apoptosis in human HeLa cells assessed as early apoptotic cells at 10 uM by Annexin V-FITC/propidium iodide staining based flow cytometry (reference value: 5.7%); type: functional; procedure, shortened: as §1
OVCAR-5 = assay: Growth inhibition of human OVCAR5 cells at 10 uM after 48 hrs by SRB assay relative to control; type: functional; settings: OVCAR-5, 48 h, read-out: GI; procedure, shortened: as §2
SF-268 = assay: Growth inhibition of human SF268 cells at 10 uM after 48 hrs by SRB assay relative to control; type: functional; settings: SF-268, 48 h, read-out: GI; procedure, shortened: as §2
HL-60(TB) = assay: Growth inhibition of human HL-60(TB) cells at 10 uM after 48 hrs by SRB assay relative to control; type: functional; settings: HL-60, 48 h, read-out: GI
Procedure, shortened: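 Run at NCI under its standard single-dose protocol against a leukemia cell panel. Cells were exposed to 10 µM; growth was read by sulforhodamine B staining of cellular protein and expressed as % growth inhibition versus untreated control. Values above 100% mean the cell population fell below the starting count (cytocidal). Each value is the average of duplicates.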

PC-3 = assay: Growth inhibition of human PC3 cells at 10 uM after 48 hrs by SRB assay relative to control; type: functional; settings: PC-3, 48 h, read-out: GI; procedure, shortened: as §2
SF-295 = assay: Growth inhibition of human SF295 cells at 10 uM after 48 hrs by SRB assay relative to control; type: functional; settings: SF-295, 48 h, read-out: GI; procedure, shortened: as §2
HT-29 = assay: Growth inhibition of human HT-29 cells at 10 uM after 48 hrs by SRB assay relative to control; type: functional; settings: HT-29, 48 h, read-out: GI; procedure, shortened: as §2
BT-549 = assay: Growth inhibition of human BT549 cells at 10 uM after 48 hrs by SRB assay relative to control; type: functional; settings: BT-549, 48 h, read-out: GI; procedure, shortened: as §2
HeLa [10] = assay: Induction of apoptosis in human HeLa cells assessed as necrotic cells after 48 hrs by Annexin V-FITC/propidium iodide staining based flow cytometry (reference value: 0.9%); type: functional; procedure, shortened: as §1
HeLa [11] = assay: Induction of apoptosis in human HeLa cells assessed as necrotic cells at 5 uM by Annexin V-FITC/propidium iodide staining based flow cytometry (reference value: 2.2%); type: functional; procedure, shortened: as §1
HOP-92 = assay: Growth inhibition of human HOP92 cells at 10 uM after 48 hrs by SRB assay relative to control; type: functional; settings: HOP-92, 48 h, read-out: GI; procedure, shortened: as §2
COLO 205 = assay: Growth inhibition of human COLO205 cells at 10 uM after 48 hrs by SRB assay relative to control; type: functional; settings: COLO 205, 48 h, read-out: GI; procedure, shortened: as §2
HeLa [12] = assay: Induction of morphological changes in human HeLa cells assessed as chromatin condensation at 10 uM after 48 hrs by DAPI staining based fluorescence microscopic method; type: functional, cell-based
Procedure, shortened: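 HeLa cells exposed to 10 µM for 48 h, then stained with DAPI. Nuclear shape, size and density (bright condensed, fragmented chromatin, apoptotic bodies) examined by fluorescence microscopy under 358 nm excitation, against untreated control cells.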

IGROV-1 = assay: Growth inhibition of human IGROV1 cells at 10 uM after 48 hrs by SRB assay relative to control; type: functional; settings: IGROV-1, 48 h, read-out: GI; procedure, shortened: as §2

Compound `COc1cc(NC(=O)c2cccc(-c3cc(=O)c4c(OC)c(OC)c(OC)cc4o3)c2)cc(OC)c1OC` has an Activity (HeLa [1]) of 59.4%, an Activity (HeLa [2]) of 1% and an inhibition of growth at 10 µM (SF-539) of 47.4%. The Activity (HeLa [3]) was 79%, the inhibition of growth at 10 µM (NCI-H322M) was 30.5% and the Activity (HeLa [4]) was 33.2%. For the same compound, the inhibition of growth at 10 µM (LOX IMVI) was 75.6%, the IC50 [5] was 67.6 µM and the inhibition of growth at 10 µM (NCI/ADR-RES) was 48.9%. For the same compound, the Activity (HeLa [6]) was 1.8%, the Activity (HeLa [7]) was 80.3% and the inhibition of growth at 10 µM (U-251) was 55.1%. The inhibition of growth at 10 µM (CAKI-1) was 59.4%, the Activity (HeLa [8]) was 11.8% and the inhibition of growth at 10 µM (HCT-116) was 51.4%. The IC50 (L132) was > 100 µM, the inhibition of growth at 10 µM (SK-MEL-2) was 58.3% and the inhibition of growth at 10 µM (UO-31) was 79.1%. The Activity (HeLa [9]) was 22.6%, the inhibition of growth at 10 µM (OVCAR-5) was 14% and the inhibition of growth at 10 µM (SF-268) was 32.9%. For the same compound, the inhibition of growth at 10 µM (HL-60(TB)) was 64%, the inhibition of growth at 10 µM (PC-3) was 47.6% and the inhibition of growth at 10 µM (SF-295) was 55%. The inhibition of growth at 10 µM (HT-29) was 69%, the inhibition of growth at 10 µM (BT-549) was 73% and the Activity (HeLa [10]) was 3.7%. For the same compound, the Activity (HeLa [11]) was 5.7%, the inhibition of growth at 10 µM (HOP-92) was 75.3% and the inhibition of growth at 10 µM (COLO 205) was 55.7%. For the same compound, the Activity (HeLa [12]) was “Active” and the inhibition of growth at 10 µM (IGROV-1) was 48.2%.
